Screens deposited in PubChem by several laboratories.
rCAG RNA binder: binds r(CAG) RNA repeats. r(CAG) RNA repeat, TO-PRO-1 dye displacement fluorescence. inhibition, % at 3 µM. 370,000 compounds, 1.3% hits;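 active = inhibition above the plate cutoff, the mean of all test compounds on that plate plus 3 SD, cut at about 35% in these data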;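 also: higher means more dye released from RNA so lower well fluorescence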
NadD block: blocks S. aureus nicotinate mononucleotide adenylyltransferase. purified NadD enzyme, colorimetric absorbance read-out. inhibition, % at 20 µM. 360,000 compounds, 0.78% hits; in the data active = inhibition above about 26%
ARFGAP1 inhibitor: inhibits rat ARF GTPase activating protein 1 | Arfgap1-stimulated ARF1 GTP hydrolysis, GDP FP detection | inhibition, % at 16.5 µM | 360,000 compounds, 0.26% hits | AID 651572;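 active = inhibition above a per-plate limit, mean inhibition of low control wells plus 3 SD, cut at about 25% in these data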
Target sequence (Q62848 1-136 limits assumed): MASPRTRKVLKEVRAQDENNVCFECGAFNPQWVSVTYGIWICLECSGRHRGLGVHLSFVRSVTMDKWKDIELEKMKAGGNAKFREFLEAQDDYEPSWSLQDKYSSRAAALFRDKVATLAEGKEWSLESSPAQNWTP
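Assay system: purified rat His6-Arfgap1 residues 1-136 (GAP domain); Reagent: human Δ17 ARF1 bound to GTP; Dosing: 16.5 µM single point, 1.26% DMSO; Times: GTP hydrolysis reaction 2 h at 25 °C; Signal: FP, GDP Alexa 633 tracer displaced from anti-GDP antibody, 620/688 nm; Measure: % inhibition from polarization.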
ASAP1 GAP inh: blocks human ASAP1-stimulated Arf1 GTP hydrolysis | 360,000 compounds, 0.19% hits | Q9ULH1 | inhibition, % at 16.5 µM | GDP FP detection; in the data active = inhibition above about 25%
Target sequence (Q9ULH1 325-724 limits assumed): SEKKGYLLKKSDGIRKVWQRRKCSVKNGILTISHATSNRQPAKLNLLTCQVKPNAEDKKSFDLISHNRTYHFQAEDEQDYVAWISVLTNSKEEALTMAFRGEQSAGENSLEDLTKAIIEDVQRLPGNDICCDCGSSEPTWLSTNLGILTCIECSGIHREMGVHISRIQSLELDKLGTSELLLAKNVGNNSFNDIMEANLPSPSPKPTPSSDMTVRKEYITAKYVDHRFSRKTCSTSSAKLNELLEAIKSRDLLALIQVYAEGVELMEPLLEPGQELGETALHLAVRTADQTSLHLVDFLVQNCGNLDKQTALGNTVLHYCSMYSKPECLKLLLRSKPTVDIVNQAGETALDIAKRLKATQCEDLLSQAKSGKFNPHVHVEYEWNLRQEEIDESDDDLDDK
A number is an active result; 0 = inactive; - = no result shown; ! = not active in a repeat. Shown are actives, neighbours in structure and some others; about 2.2% of the full set was active somewhere.

SMILES	rCAG RNA binder	NadD block	ARFGAP1 inhibitor	ASAP1 GAP inh
COc1cccc(-c2cccc(-c3nc(C(=O)Nc4ccc(-c5ccccc5)cc4)cc4c3[C@H](CCO)N(S(=O)C(C)(C)C)C4)c2)c1 (some centres undefined)	-	35	-	-
COC(=O)c1ccc(NC(=O)C2CCN(C(=O)Nc3ccccc3)CC2)cc1	0	0	0	0
COc1ccc(C2Nc3cccc4cccc(c34)N2)cc1Br	0	49	0	0
COc1ccc2c(c1)c(=O)oc1cc(OCC(=O)N3CCc4ccccc4C3)ccc12	0	33	0	0
Cc1onc(-c2ccccc2Cl)c1C(=O)Nc1nnc(-c2ccc(F)cc2)s1	0	0	0	0
Cc1ccc(CN2C(=O)N/C(=C\c3cccn3-c3cccc(C(=O)O)c3)C2=O)cc1	47	0	0	0
C/C(CC(=O)Nc1ccc(Cl)c(C(F)(F)F)c1)=N\NC(=O)c1cccc(O)c1	0	0	0	0
C/C(=C\c1ccc2c(c1)OCO2)C1Nc2cccc3cccc(c23)N1	0	32.6	0	0
COc1ccc(C2C(C(=O)c3ccco3)=C(O)C(=O)N2c2nnc(C)s2)cc1 (centres undefined)	0	0	0	0
Cc1ccc(OCc2nn3c(C4CCCCC4)nnc3s2)cc1	0	-	-	-
COc1ccccc1N(C)S(=O)(=O)c1ccc(C(=O)N(C)Cc2ccc(Cl)s2)cc1	0	0	0	0
O=c1cc(-c2ccc(O)cc2)oc2c(-c3c(O)cc(O)c4c(=O)cc(-c5ccc(O)cc5)oc34)c(O)cc(O)c12	94	0	0	0
C/C=C(\C)C(=O)OC1CC(C)(C)C[C@H]2C3=CC[C@@H]4[C@@]5(C)CCC(O[C@@H]6O[C@@H](C(=O)O)[C@@H](O)C(O[C@@H]7OC[C@H](O)[C@@H](O)[C@@H]7O[C@@H]7OC(CO)C(O)[C@@H](O)[C@@H]7O)C6O[C@@H]6OC(CO)C(O)C(O)C6O)[C@@](C)(CO)[C@@H]5CC[C@]4(C)[C@]3(C)CC(O)[C@@]12CO (some centres undefined)	45	0	0	0
O=C(CN1C(=O)N/C(=C\c2ccccc2OCc2ccc(C(=O)O)cc2)C1=O)Nc1ccccc1F	47	0	0	0
COCCNC(=O)C1(C)CCCN(C(=O)c2cc(C)on2)C1 (centres undefined)	0	0	0	0
CCCCCNC(=O)C(c1cccc2ccccc12)n1c(=O)c(-c2ccco2)nc2ccccc21 (centres undefined)	0	-	0	0
Cc1noc(NS(=O)(=O)c2ccc(NC(=O)CSc3nnc(-c4ccccc4)n3C3CCCCC3)cc2)c1C	63	0	0	0
COc1ccc(C(C(=O)NC(C)(C)C)n2c(=O)c(-c3ccco3)nc3ccccc32)cc1 (centres undefined)	0	-	0	0
CCOC(=O)N1CCN(S(=O)(=O)c2ccc(C(=O)NNc3nc4ccc(Cl)cc4s3)cc2)CC1	-	0	-	-
O=C(NC(=S)Nc1nc(-c2ccccc2)cs1)c1cccnc1	0	0	0	0
COC(=O)[C@]12C[C@H](CC(=O)NCc3ccccc3)C(=O)N(Cc3ccc4c(c3)OCO4)C1=C[C@H](COCc1ccccc1)O[C@@H]2C	0	-	0	0
CC(C)CN1C(=O)c2ccc(C(=O)Nc3ccc(O)cc3C(=O)O)cc2C1=O	0	0	0	0
Cc1cc(-c2csc(NCc3ccccc3)n2)c(C)n1C	-	42	-	-
CCc1ccc(/C=C2/SC(=S)N(CCC(=O)Nc3ccc(C(=O)O)cc3)C2=O)cc1	0	40	0	0
O=C(O)CN1C(=O)/C(=C2\C(=O)N(Cc3ccccc3Cl)c3ccccc32)SC1=S	0	26.4	0	0
SMILES	rCAG RNA binder	NadD block	ARFGAP1 inhibitor	ASAP1 GAP inh
COc1cc(NS(=O)(=O)c2ccc(NC(=O)/C(=C\c3ccccc3OC)NC(=O)c3ccccc3)cc2)nc(OC)n1	63.1	30.7	0	0
CC(OC(=O)c1c2c(nc3ccccc13)/C(=C\c1ccc3c(c1)OCO3)CCC2)C(=O)Nc1ccc(S(N)(=O)=O)cc1 (centres undefined)	-	44.4	-	-
CC(=O)NNC(=O)C(O)(c1ccccc1)c1ccccc1	0	0	0	0
O=Cc1c[nH]c2ccc(S(=O)(=O)N3CCCCC3)cc12	0	0	0	0
COC(=O)[C@]12C[C@H](CC(=O)NCc3ccccc3)C(=O)N(Cc3ccco3)C1=C[C@H](COCc1ccccc1)O[C@@H]2C	0	-	-	-
O=[N+]([O-])c1ccc2c(c1)CO[C@]21O[C@H](CCO)C[C@H](O)[C@H]1O	0	-	0	0
CCCCCCCCN1C(=O)[C@@H](CC(=O)NCCc2ccccc2OC)C[C@@]2(C(=O)OC)C1=C[C@H](COCc1ccccc1)O[C@@H]2C	0	-	-	-
COc1ccc(N=C2NC(=O)/C(=C\c3ccco3)S2)cc1	0	0	0	0
Cc1cccc(C)c1NC(=O)C(c1ccc(-c2ccccc2)cc1)n1c(=O)c(-c2ccco2)nc2ccccc21 (centres undefined)	41.1	-	0	0
COc1ccc(C(=O)Nc2ccccc2C(=O)O)cc1NC(=O)C(c1ccccc1)c1ccccc1	82	0	0	0
CC(C)C[C@H]1CN([C@@H](Cc2ccc(O)cc2)CN2CCC[C@@H]2CN2C(=O)C(=O)NC[C@@H]2Cc2ccccc2)C(=O)C(=O)N1CC1CCCCCC1	0	0	0	0
Cc1onc(-c2ccccc2Cl)c1C(=O)Nc1nnc(-c2ccc(Br)cc2)s1	46	0	0	0
O=C(O)c1ccccc1-c1c2cc(I)c(=O)c(I)c-2oc2c(I)c(O)c(I)cc12	0	28.5!	0	0
COc1ccc(-c2ccc(N3C(c4cc(OC)cc(OC)c4)=Cc4ccc(OC)cc4C3CC(C)=O)cc2)cc1 (centres undefined)	0	0	0	0
CC(C)CC(=O)NC(=S)Nc1ccc(N2CCN(C(=O)c3cccs3)CC2)cc1	0	0	0	0
NS(=O)(=O)c1ccc(N=Nc2c(O)ccc3ccccc23)cc1	0	0	0	0
O=C1N=C(N2CCN(c3ccccc3)CC2)S/C1=C\c1cn[nH]c1-c1ccccc1	0	48	0	0
Cc1[nH][nH]c(=O)c1C(c1ccc(-c2ccc(Cl)c(Cl)c2)o1)c1c(C)[nH][nH]c1=O	38	0	0	0
COC(=O)[C@]12C[C@H](CC(=O)NCc3cccc4ccccc34)C(=O)N(Cc3ccccc3)C1=C[C@H](C1CCCC1)O[C@@H]2C	0	-	0	0
O=C(c1ccccc1NS(=O)(=O)c1ccc([N+](=O)[O-])cc1[N+](=O)[O-])N1O[C@@H]2C=C[C@H]1C2	35.1	0	0	0
O=C(N/N=C/c1cc([N+](=O)[O-])ccc1O)c1ccc(COc2ccc3c(c2)CCC3)o1	0	52	0	0
O=C(O)c1cccc2c1C(=O)c1ccc(-c3ccc(F)cc3OCc3ccccc3)cc1S2(=O)=O	-	0	-	-
CCOC(=O)N1CCN(C2=C(NS(=O)(=O)c3ccccc3)C(=O)c3ccccc3C2=O)CC1	0	0	33	29
O=C(O)c1ccc(NC(=O)c2cn(-c3ccccc3)nc2-c2ccc(F)cc2)cc1	0	0	0	0
COCCNC(=O)C1Nc2ccc(OC(F)(F)F)cc2C2C=CCC12 (centres undefined)	0	0	0	0
SMILES	rCAG RNA binder	NadD block	ARFGAP1 inhibitor	ASAP1 GAP inh
CC1(C)c2[nH]c3ccccc3c2C[C@H]2C(=O)N(Cc3cccc(F)c3)C(=O)N21	0	0	0	0
CC1=NN(c2nc(-c3ccccc3)cs2)C(=O)C1	68	0	0	0
Cc1nc2ccc(S(=O)(=O)NCC(=O)NCc3ccccc3C)cc2s1	0	-	-	-
COc1cc(C2Nc3cccc4cccc(c34)N2)cc(OC)c1O	36	32	0	0
COc1cc2nc(CN3CCN(S(=O)(=O)c4ccccc4[N+](=O)[O-])CC3)[nH]c(=O)c2cc1OC	0	0	0	0
CC(C)[C@@H](C)/C=C/[C@@H](C)[C@H]1CC[C@@H]2[C@]1(C)CCC1[C@]23C=C[C@]2(C[C@@H](O)CC[C@]12C)N(c1ccc(Br)cn1)O3 (some centres undefined)	0	-	0	0
